In ChEMBL document CHEMBL5230173, “Site-directed late-stage diversification of macrocyclic nannocystins facilitating anticancer SAR and mode of action studies” (RSC Med Chem, 2023):

What was measured:
[1] = system: HCT-116; test: Antiproliferative activity against human HCT-116 cells assessed as inhibition of cell growth by Celltiter-Glo luminescence assay; type: functional, cell-based
[2] = system: MDA-MB-231; test: Antiproliferative activity against human MDA-MB-231 cells assessed as inhibition of cell growth incubated for 72 hrs by CCK-8 assay; conditions: MDA-MB-231, 72 h
[3] = system: HCT-116; test: Antiproliferative activity against human HCT-116 cells assessed as inhibition of cell growth by thymidine plus proliferation assay; type: functional, cell-based
[4] = system: HCT-116; test: Antiproliferative activity against human HCT-116 cells assessed as inhibition of cell growth incubated for 72 hrs by CCK-8 assay; conditions: HCT-116, 72 h
[5] = system: HCT-8; test: Antiproliferative activity against human HCT-8 cells assessed as inhibition of cell growth incubated for 72 hrs by CCK-8 assay; conditions: HCT-8, 72 h
[6] = Drug localization in endoplasmic reticulum of human MDA-MB-231 cells at 500 nM incubated for 8 hrs by ER-tracker red based laser scanning confocal microscopic analysis; type: ADME, cell-based; conditions: mda-mb-231, 8 h, 0.5 µM
Summary of the method: (§1)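 HCT-8 (250 nM) and MDA-MB231 (500 nM) cells were seeded at 4 × 10^4 on slides for 24 h, then exposed to the probe for 8 h. After an HBSS wash, cells were stained with ER-Tracker Red for 20 min at 37 °C, washed twice with medium, and fixed in 4% formaldehyde for 2 min. Confocal imaging used probe ex 405/em 460 nm and tracker ex 587/em 615 nm.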

[7] = Drug uptake in human MDA-MB-231 cells measured after compound washout by laser scanning confocal microscopic analysis; type: ADME, cell-based
[8] = Drug uptake in human MDA-MB-231 cells at 1 uM by laser scanning confocal microscopic analysis; type: ADME, cell-based; conditions: mda-mb-231, 1 h, TDE = time-dependent effect, time < 60 min
Summary of the method: (§2)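 MDA-MB231 cells were seeded at 6 × 10^4 on slides for 24 h in DMEM with 10% FBS. Cells were then PBS-washed twice, fixed in 4% formaldehyde for 2 min, and imaged by confocal microscopy (ex 405, em 460 nm).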

[9] = Drug localization in endoplasmic reticulum of human HCT-8 cells at 250 nM incubated for 8 hrs by ER-tracker red based laser scanning confocal microscopic analysis; type: ADME, cell-based; conditions: hct-8, 8 h, 0.25 µM; summary of the method: as §1
[10] = Drug uptake in human MDA-MB-231 cells incubated for 1 hrs by laser scanning confocal microscopic analysis; type: ADME, cell-based; conditions: mda-mb-231, 1 h, dose 0.25-2 µM; summary of the method: as §2

Structure (SMILES)	IC50 [2]	IC50 [4]	IC50 [5]	also measured
CC[C@H](C)[C@H]1C(=O)N[C@H](Cc2cc(Cl)c(O)c(Cl)c2)C(=O)N[C@@H](C(C)(C)O)C(=O)O[C@H](c2ccccc2)[C@H](C)/C=C/C=C(\C)[C@H](OC)C[C@@H]2O[C@@]2(C)C(=O)N1C	0.0152 µM	0.0042 µM	0.0109 µM	IC50 [1]: 0.0026 µM; IC50 [3]: 0.0012 µM
CC[C@H](C)[C@H]1C(=O)N[C@H](COC(=O)c2ccccc2)C(=O)N[C@@H](C(C)(C)O)C(=O)O[C@H](c2ccccc2)[C@H](C)/C=C/C=C(\C)[C@H](OC)C[C@@H]2O[C@@]2(C)C(=O)N1C	0.0401 µM	0.0137 µM	0.0234 µM	
CC[C@H](C)[C@H]1C(=O)N[C@H](COC(=O)/C=C/c2ccccc2)C(=O)N[C@@H](C(C)(C)O)C(=O)O[C@H](c2ccccc2)[C@H](C)/C=C/C=C(\C)[C@H](OC)C[C@@H]2O[C@@]2(C)C(=O)N1C	0.0458 µM	0.0187 µM	0.0276 µM	
CCCCCCCCCC(=O)OC[C@H]1NC(=O)[C@H]([C@@H](C)CC)N(C)C(=O)[C@]2(C)O[C@H]2C[C@@H](OC)/C(C)=C/C=C/[C@@H](C)[C@@H](c2ccccc2)OC(=O)[C@H](C(C)(C)O)NC1=O	0.0974 µM	0.0766 µM	0.0167 µM	
C=CC(=O)OC[C@H]1NC(=O)[C@H]([C@@H](C)CC)N(C)C(=O)[C@]2(C)O[C@H]2C[C@@H](OC)/C(C)=C/C=C/[C@@H](C)[C@@H](c2ccccc2)OC(=O)[C@H](C(C)(C)O)NC1=O	0.0818 µM	0.0519 µM	0.0355 µM	
CC[C@H](C)[C@H]1C(=O)N[C@H](COC(=O)c2ccncc2)C(=O)N[C@@H](C(C)(C)O)C(=O)O[C@H](c2ccccc2)[C@H](C)/C=C/C=C(\C)[C@H](OC)C[C@@H]2O[C@@]2(C)C(=O)N1C	0.0323 µM	0.0103 µM	0.0574 µM	
CC[C@H](C)[C@H]1C(=O)N[C@H](COC(=O)CCC(=O)O)C(=O)N[C@@H](C(C)(C)O)C(=O)O[C@H](c2ccccc2)[C@H](C)/C=C/C=C(\C)[C@H](OC)C[C@@H]2O[C@@]2(C)C(=O)N1C	0.0526 µM	> 0.2 µM	0.115 µM	
CC[C@H](C)[C@H]1C(=O)N[C@H](COC(=O)c2sc(C)nc2C)C(=O)N[C@@H](C(C)(C)O)C(=O)O[C@H](c2ccccc2)[C@H](C)/C=C/C=C(\C)[C@H](OC)C[C@@H]2O[C@@]2(C)C(=O)N1C	0.0206 µM	0.0029 µM	0.0605 µM	
CC[C@H](C)[C@H]1C(=O)N[C@H](COC(=O)C2CC2)C(=O)N[C@@H](C(C)(C)O)C(=O)O[C@H](c2ccccc2)[C@H](C)/C=C/C=C(\C)[C@H](OC)C[C@@H]2O[C@@]2(C)C(=O)N1C	0.0618 µM	0.0427 µM	0.0196 µM	
CC[C@H](C)[C@H]1C(=O)N[C@H](CO)C(=O)N[C@@H](C(C)(C)O)C(=O)O[C@H](c2ccccc2)[C@H](C)/C=C/C=C(\C)[C@H](OC)C[C@@H]2O[C@@]2(C)C(=O)N1C	0.0294 µM	0.0376 µM	0.0322 µM	

More lines, in order of falling IC50 [2], values ahead:

IC50 [2]	IC50 [4]	IC50 [5]	Structure (SMILES)	also measured
0.141 µM	0.136 µM	0.0523 µM	CC[C@H](C)[C@H]1C(=O)N[C@H](COC(=O)c2cc3ccc(N(CC)CC)cc3oc2=O)C(=O)N[C@@H](C(C)(C)O)C(=O)O[C@H](c2ccccc2)[C@H](C)/C=C/C=C(\C)[C@H](OC)C[C@@H]2O[C@@]2(C)C(=O)N1C	Drug uptake [6]: Active; Drug uptake [7]: Active; Drug uptake [8]: Tde; Drug uptake [9]: Active; Drug uptake [10]: Dose-Dependent Effect
0.0788 µM	0.0235 µM	0.0249 µM	CC[C@H](C)[C@H]1C(=O)N[C@H](COC(=O)/C=C/c2cc(F)cc(F)c2)C(=O)N[C@@H](C(C)(C)O)C(=O)O[C@H](c2ccccc2)[C@H](C)/C=C/C=C(\C)[C@H](OC)C[C@@H]2O[C@@]2(C)C(=O)N1C	
0.0462 µM	0.0271 µM	0.0184 µM	CCCCC(=O)OC[C@H]1NC(=O)[C@H]([C@@H](C)CC)N(C)C(=O)[C@]2(C)O[C@H]2C[C@@H](OC)/C(C)=C/C=C/[C@@H](C)[C@@H](c2ccccc2)OC(=O)[C@H](C(C)(C)O)NC1=O	
0.0435 µM	0.0298 µM	0.0029 µM	CC[C@H](C)[C@H]1C(=O)N[C@H](COC(=O)C2=CCC2)C(=O)N[C@@H](C(C)(C)O)C(=O)O[C@H](c2ccccc2)[C@H](C)/C=C/C=C(\C)[C@H](OC)C[C@@H]2O[C@@]2(C)C(=O)N1C	
0.0207 µM	0.0377 µM	0.044 µM	CC[C@H](C)[C@H]1C(=O)N[C@H](COC(=O)C2CCCCC2)C(=O)N[C@@H](C(C)(C)O)C(=O)O[C@H](c2ccccc2)[C@H](C)/C=C/C=C(\C)[C@H](OC)C[C@@H]2O[C@@]2(C)C(=O)N1C	
0.017 µM	0.0175 µM	0.0243 µM	CC[C@H](C)[C@H]1C(=O)N[C@H](COC(C)=O)C(=O)N[C@@H](C(C)(C)O)C(=O)O[C@H](c2ccccc2)[C@H](C)/C=C/C=C(\C)[C@H](OC)C[C@@H]2O[C@@]2(C)C(=O)N1C	
